These results are taken from ChEMBL document CHEMBL4392868, “Cytotoxic Tigliane Diterpenoids from Croton damayeshu” (J Nat Prod, 2019).

What is called inhibition is the relative decrease from the control value, in per cent. As usually defined, the IC50 is the concentration needed to halve the response being measured.

The structures appear in SMILES notation. Where a name gives a salt, the structure may show the parent alone.

In test [1] the test system is A549. The test is described as follows: Cytotoxicity against human A549 cells assessed as inhibition of cell growth at 10 uM measured after 72 hrs by CCK8 assay relative to control. Format: functional. The note with it: A549, 72 h.
In test [2] the test system is HL-60. In words: Cytotoxicity against human HL60 cells assessed as inhibition of cell growth at 10 uM measured after 72 hrs by CCK8 assay relative to control. It is filed as functional. The note with it: HL-60, 72 h.
Test [3] concerns HL-60. In words: Cytotoxicity against human HL60 cells measured after 72 hrs by CCK8 assay. Format: functional, cell-based. Particulars: HL-60, 72 h. Summed up:
(§1)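 Human tumor cell lines A549 and HL-60 were assayed in vitro for cytotoxicity by the CCK-8 colorimetric method. Adriamycin served as the positive control, and IC50 values are reported in μM.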
(In general: Tetrazolium assays rely on reduction of a dye to a coloured formazan, in cell work by metabolically active cells.)

Test [4] concerns A549. In words: Cytotoxicity against human A549 cells measured after 72 hrs by CCK8 assay. Format: functional, cell-based. The note with it: A549, 72 h. Summed up:
as §1

As for `CC1=C[C@@H]2[C@@H](CC(C=O)=C[C@H]3[C@@H]4C(C)(C)[C@]4(OC(=O)C(C)C)[C@H](O)[C@@H](C)[C@]23O)C1=O`, the inhibition at 10 µM with A549 [1] and in the test with HL-60 [2] was < 50% throughout.

For `C/C=C(\C)C(=O)O[C@@H]1[C@@H](C)[C@]2(O)[C@@H]3C=C(C)C(=O)[C@@H]3CC(CO)=C[C@H]2[C@@H]2C(C)(C)[C@]12OC(=O)C(C)C`, the values for the IC50 in the test with HL-60 [3] and in the test with A549 [4] were 1800 nM and 1900 nM, respectively.

For `C/C=C(\C)C(=O)O[C@@H]1[C@@H](C)[C@]2(O)[C@@H]3C=C(C)C(=O)[C@@H]3CC(CO)=C[C@H]2[C@@H]2C(C)(C)[C@]12OC(C)=O`, the inhibition at 10 µM with A549 [1] and in the test with HL-60 [2] was < 50% each time.

`C/C=C(\C)C(=O)O[C@@H]1[C@@H](C)[C@]2(O)[C@@H]3C=C(C)C(=O)[C@@H]3CC(CO)=C[C@H]2[C@@H]2C(C)(C)[C@]12OC(=O)[C@@H](C)[C@@H](C)O`: the inhibition at 10 µM with A549 [1] and in the test with HL-60 [2] was < 50% in each case.

For the compound `CC[C@H](C)C(=O)O[C@@]12[C@H](O)[C@@H](C)[C@]3(O)[C@@H]4C=C(C)C(=O)[C@@H]4CC(CO)=C[C@H]3[C@@H]1C2(C)C`, the inhibition at 10 µM in the test with A549 [1] and with HL-60 [2] was < 50% throughout.

For `COc1cccc2c1C(=O)c1c(O)c3c(c(O)c1C2=O)C[C@@](O)(C(=O)CO)C[C@@H]3O[C@H]1C[C@H](N)[C@H](O)[C@H](C)O1` [DOXORUBICIN HYDROCHLORIDE], the IC50 in the test with HL-60 [3] worked out at 80 nM; in the test with A549 [4] it was 400 nM.

Consider `C/C=C(\C)C(=O)O[C@@H]1[C@@H](C)[C@]2(O)[C@@H]3C=C(C)C(=O)[C@@H]3CC(C=O)=C[C@H]2[C@@H]2C(C)(C)[C@]12OC(=O)[C@@H](C)CC`, for which the IC50 with HL-60 [3] was 2400 nM; with A549 [4], 1300 nM.

For the compound `CC[C@H](C)C(=O)O[C@@H]1[C@@H](C)[C@]2(O)[C@@H]3C=C(C)C(=O)[C@@H]3CC(CO)=C[C@H]2[C@@H]2C(C)(C)[C@]12OC(=O)C(C)C`, the IC50 in the test on A549 [4] came to 3700 nM. Further, in the test on HL-60 [2], the inhibition at 10 µM is < 50%.

On to `CC1=C[C@@H]2[C@@H](CC(CO)=C[C@H]3[C@@H]4C(C)(C)[C@]4(OC(=O)[C@@H](C)[C@@H](C)O)[C@H](O)[C@@H](C)[C@]23O)C1=O`, for which the inhibition at 10 µM with A549 [1] and in the test on HL-60 [2] was < 50% each time.

For the compound `CC1=C[C@@H]2[C@@H](CC(CO)=C[C@H]3[C@@H]4C(C)(C)[C@]4(OC(=O)C(C)C)[C@H](O)[C@@H](C)[C@]23O)C1=O`, the inhibition at 10 µM in the test with A549 [1] and in the test with HL-60 [2] was < 50% each time.

As to `CC[C@H](C)C(=O)O[C@@]12[C@H](OC(=O)c3ccccc3)[C@@H](C)[C@]3(O)[C@@H]4C=C(C)C(=O)[C@@H]4CC(CO)=C[C@H]3[C@@H]1C2(C)C`, the IC50 with HL-60 [3] was found to be 22700 nM; with A549 [4], 4100 nM.

With `CC[C@H](C)C(=O)O[C@@H]1[C@@H](C)[C@]2(O)[C@@H]3C=C(C)C(=O)[C@@H]3CC(CO)=C[C@H]2[C@@H]2C(C)(C)[C@]12OC(=O)[C@@H](C)CC`, the concentration for half-maximal inhibition (IC50) in the test on HL-60 [3] came out at 18900 nM; in the test with A549 [4], 4600 nM.

Take `CC[C@H](C)C(=O)O[C@@]12[C@H](O)[C@@H](C)[C@]3(O)[C@@H]4C=C(C)C(=O)[C@@H]4CC(C=O)=C[C@H]3[C@@H]1C2(C)C`: inhibition in the test with A549 [4] was half-maximal at 900 nM (IC50). The inhibition at 10 µM with HL-60 [2] was < 50%.

In turn, `C/C=C(\C)C(=O)O[C@@H]1[C@@H](C)[C@]2(O)[C@@H]3C=C(C)C(=O)[C@@H]3CC(CO)=C[C@H]2[C@@H]2C(C)(C)[C@]12OC(=O)[C@@H](C)CC` displayed an IC50 in the test with A549 [4] of 18300 nM. In addition, in the test on HL-60 [2], the inhibition at 10 µM is < 50%.
